Laboratory results published in publication PMC11605122 (Nature Communications, 2024).
Entries after “also recorded” stand apart in the source; their conditions may differ.

Tests used:
[1] = peptide concentration in plasma; type: in vivo, mouse; settings: DIO mice, 24 h post-injection, 50 nmol/kg s.c., n = 6; cAMP bioassay
Summary of the method: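 Plasma activity was read in a cAMP assay on CHO cells expressing human GLP-1R, in HBSS pH 7.4 with 25 mM HEPES, 0.1% BSA and 0.5 mM IBMX. Serial dilutions were run in duplicate for 30 min at RT with HTRF detection. Standards were reference peptide spiked into 0.2% (final) naïve plasma. Sample ratio = sample EC50/reference EC50; concentration = known top concentration/ratio.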

body weight, HFD-fed = type: in vivo, mouse; settings: DIO mice, 1 week
plasma insulin = type: in vivo, mouse; settings: DIO mice, Fc-GLP1
Summary of the method: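 Plasma ALT was read with Reflotron strips and plasma TGs by colorimetric assay. Serum FGF21 and plasma adiponectin and insulin were measured by ELISA.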

plasma FFAs = type: in vivo, mouse
blood ketone bodies = type: in vivo, mouse; settings: DIO mice, Fc-GLP1
Summary of the method: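 DIO mice were fed 60%-fat HFD from 8 weeks of age, for 12 weeks (males) or 24 weeks (females); one male cohort was housed at 30 °C. The test compound was given s.c. every 2 days in 50 mM sodium phosphate/300 mM mannitol pH 6.9. Glucose and ketone bodies were read in tail-vein blood.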

BAT skin temperature = type: in vivo, mouse; settings: DIO mice, Fc-GLP1
BAT, eWAT, iWAT = assay: UCP1 and TH protein; type: in vivo, mouse; settings: DIO mice, Fc-GLP1
[2] = test system: POMC neurons, arcuate nucleus; assay: cFos-positive POMC neurons in ARC; type: in vivo, mouse; settings: DIO mice, Fc-GLP1, 1 week
Summary of the method: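 Brain slices were blocked 2 h at RT in PBS with 1% BSA and 0.1% Triton X-100. They were incubated overnight at 4 °C with anti-POMC and anti-c-Fos, then with secondary antibodies in 1% BSA/PBS for 2 h at RT, protected from light.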

[3] = cited from earlier work
GCGR and GLP-1R = settings: vs cognate ligands; cited from earlier work
[4] = cited from earlier work; remark: listed apart in the source
GCGR = assay: block of glucagon-induced glucose elevation in lean mice; type: in vivo, mouse
eWAT explants = assay: lipolysis; type: cell-based, mouse; settings: 10 nM glucagon, 4 h
[5] = cited from earlier work; remark: listed apart in the source

Substance: HGEGTFTSDVSSYLEGQAAKEFIAWLVKGG-linker-Fc [Fc-GLP1, reference compound]
- peptide plasma level [1]: 105.1 ± 18.33 nM
- loss of body weight (body weight, HFD-fed; Fc-GLP1 50 nmol/kg): 11.0 ± 0.46%
- plasma insulin peak (plasma insulin): a lower insulin peak
- plasma FFAs (plasma FFAs; DIO mice, Fc-GLP1, 6 h): elevation of FFAs was not observed
- ketogenesis (blood ketone bodies): ketogenesis was not elevated
- BAT temperature (BAT skin temperature): neither UCP1 nor BAT temperature were increased
- UCP1 in BAT (BAT, eWAT, iWAT): neither UCP1 nor BAT temperature were increased
- cFos positive POMC neurons [2]: an increase in cFos positive POMC neurons

Substance: OXM: native peptide oxyntomodulin, activates both GLP-1R and GCGR
- half-life in circulation [3]: short half-life in circulation
- affinity to GLP-1R and GCGR (GCGR and GLP-1R): reduced affinity compared with their cognate ligands

Substance: cotadutide
- postprandial glucose, body weight, hepatic fat ([4]; obese/overweight individuals, type 2 diabetes): improved postprandial glucose excursions and reduced body weight and hepatic fat
- glycemia, body weight, MASLD ([4]; phase 2b trial): reduced glycemia and body weight and improved metabolic-dysfunction associated steatotic liver disease (MASLD)
- liver metabolism, MASH and fibrosis ([3]; C57BL/6J or ob/ob mice): more effective than obeticholic acid in improving liver metabolism and ameliorating MASH and fibrosis
- liver inflammation and adipocyte apoptosis [3]: decreased liver inflammation and apoptosis in adipocytes

Substance: des-His1-[Glu9]-Glucagon (1-29) amide [GCGRant, reference compound]
- body weight loss (body weight, HFD-fed; GCGRant alone (1 mg/kg i.p. daily)): 6.8 ± 0.46%
- block of glucagon effect on glucose (GCGR): able to block the effect of glucagon in elevating glucose levels in lean mice

Substance: glucagon: native GCGR ligand
- circulating FFAs / lipolysis (plasma FFAs; lean mice, glucagon (100 nmol/kg), 1 h): this effect was not detected at 1 h; also recorded: did not increase lipolysis at 1 h
- circulating FFAs (plasma FFAs; lean mice, glucagon, 6 h post-injection): an increase of circulating FFAs at 6 h post-injection
- lipolysis (eWAT explants): increased lipolysis in eWAT explants
- FFA concentration, supraphysiological administration [5]: increased FFA concentration
- plasma FFAs, physiological doses ([5]; humans): did not find elevation in plasma FFAs in humans
- lipolysis ex vivo in WAT explants ([5]; wild-type or adipocyte-specific GCGR-deficient mice, 1 h): lack of effect of glucagon in lipolysis ex vivo in WAT explants
